Rows were chosen to be rich in hits. Some 3.7% of all compounds tested hit in one or more screens of this group.
proCasp3 act: activates human procaspase-3 | P42574 | recombinant procaspase-3 D3A, Ac-DEVD-pNA absorbance 405 nm | activation, % at 8.5 µM | 330,000 compounds, 0.11% hits;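 active means activation above the mean of all tested compounds plus 3 SD, cut at about 21% in these data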
Target sequence (P42574 whole entry D9A/D28A/D175A): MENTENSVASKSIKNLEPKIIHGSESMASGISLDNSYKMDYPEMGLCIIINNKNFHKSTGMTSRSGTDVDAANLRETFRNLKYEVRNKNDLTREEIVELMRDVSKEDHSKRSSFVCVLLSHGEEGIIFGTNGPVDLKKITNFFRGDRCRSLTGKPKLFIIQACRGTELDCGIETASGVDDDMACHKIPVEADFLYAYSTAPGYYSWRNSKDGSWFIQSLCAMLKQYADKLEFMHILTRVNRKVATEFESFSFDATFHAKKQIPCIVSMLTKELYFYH
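Test system: Procaspase-3 D3A mutant, all three cleavage aspartates alanine | Dosing: Single dose, 8.5 µM nominal compound, 0.8% DMSO | Schedule: 1 h preincubation, 2 h reaction | Technique: 405 nm absorbance of p-nitroaniline, reads at 0 and 120 min | Repeats: One well per compound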
aDG glyco up: increases alpha dystroglycan glycosylation; Pro5-aDG cells, alpha-DG glycosylation AlphaScreen (IIH6); 0% Pro5, 100% B10-LARGE cell signal; activation, % at 10 µM; 360,000 compounds, 0.22% hits; AID 624168;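 active means activation of at least 8% versus controls, or a plate z-score of at least 8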;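 further: Pro5 are CHO cells carrying HIG-tagged alpha-DG that lacks glycosylation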
GRIN3A LBD mod: NR3A (human) ligand-binding domain modulation; NR3A LBD differential scanning fluorimetry, Tm shift; 0% = protein alone, 100% = glycine-bound protein; Tm shift relative to glycine control, % at 25 µM; 340,000 compounds, 2.5% hits;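 active means melting temperature shift of at least 10% of the positive control shift, at one fixed dose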
proCasp7 act: counter-screen: procaspase-7 (human) activation; P55210; recombinant procaspase-7, Ac-DEVD-pNA absorbance 405 nm; D23A/D198A/D206A triple mutant, cannot self-cleave; scale: DMSO 0, 5 µM enzyme 100; activation, % at 8.5 µM; 330,000 compounds, 0.093% hits; AID 463210;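 active means percent activation above the screen-wide mean plus 3 SD, cut at about 25% in these data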
Target sequence (P55210 whole entry D23A/D198A/D206A): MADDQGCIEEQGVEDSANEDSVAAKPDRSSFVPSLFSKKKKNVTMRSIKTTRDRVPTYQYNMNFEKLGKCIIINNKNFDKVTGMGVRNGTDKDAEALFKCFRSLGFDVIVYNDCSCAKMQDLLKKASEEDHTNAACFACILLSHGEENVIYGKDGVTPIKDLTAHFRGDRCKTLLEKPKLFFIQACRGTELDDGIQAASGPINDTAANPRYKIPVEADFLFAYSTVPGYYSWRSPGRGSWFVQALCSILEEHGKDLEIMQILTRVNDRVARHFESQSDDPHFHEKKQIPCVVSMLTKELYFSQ
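Replicates: singlicate. Assay system: Procaspase-7 triple mutant (PC-7 D3A). Signal: 405 nm absorbance of p-nitroaniline. Times: 1 h preincubation, 2 h reaction. Buffer or medium: Zinc-free HEPES pH 7.4 with 300 mM NaCl, 0.01% Triton X-100. Also added: DEVD-pNA substrate. Benchmarks: DMSO wells as 0%, DMSO with 5 µM added PC-7 as 100%.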
MPTP block: permeability transition pore inhibition; 360,000 compounds, 1.4% hits; inhibition, % at 10 µM; isolated mouse mitochondria, Ca2+ swelling absorbance, 30 min;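 active means inhibition of 50% or more, scaled per plate between neutral and stimulator controls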
A number is an active result; 0 = inactive; - = no result shown.

SMILES	proCasp3 act	aDG glyco up	GRIN3A LBD mod	proCasp7 act	MPTP block
O=C(CN1CCN(S(=O)(=O)c2ccc(Cl)cc2)CC1)NCC1(N2CCOCC2)CCCCC1	0	0	0	0	0
COc1c(F)cc2[nH]c3c(c2c1F)CCNC3=O	0	0	0	0	0
CCn1c2ccc(F)cc2c2nnc(NN)nc21	0	0	0	0	0
COc1cc(/C=C2/SC(=O)N(CC(=O)N3CCCC3)C2=O)ccc1Oc1ccc([N+](=O)[O-])cn1	0	0	13	0	0
COc1ccc(CCNc2ccc(C(CC(N)=O)NC(=O)c3cc(OC)ccc3OC)cc2[N+](=O)[O-])cc1 (configuration not stated)	0	0	42	0	0
O=C(NCc1cc(Cl)cc(Cl)c1)c1csc([C@@H]2O[C@H](CO)[C@H](O)[C@H](O)[C@H]2O)n1	-	0	-	-	0
CCCCOc1ccc(S(=O)(=O)NC(=O)C2(C)CCN2C(=O)CCc2ccccc2)cc1 (configuration not stated)	-	0	-	-	0
Cc1cccc(C(=O)NCC(=O)N2CCN(S(=O)(=O)c3ccc4c(c3)OCCO4)CC2)c1	0	0	0	0	0
CCOC(=O)C1=C[C@@H](CC)N(S(=O)(=O)c2ccc(C)cc2)[C@H]1c1cccs1	-	0	-	-	0
C=C(C)CNC(=S)NNC(=O)CCn1c2cc(Cl)ccc2c2ccc(Cl)cc21	0	0	16	0	0
CCCOc1ccc(/C=N/NC(=O)c2nnn(-c3nonc3N)c2-c2cccs2)cc1OC	0	0	0	0	0
CC(=O)Nc1ccc(NC(=O)c2cc([N+](=O)[O-])cc([N+](=O)[O-])c2)cc1	0	0	0	0	0
CC1CC(C)CN(C(=O)COC(=O)COc2ccc(C#N)cc2)C1 (configuration not stated)	0	0	0	0	0
O=C(N/N=C/c1cccnc1)c1cccc(NC(=O)c2ccc(Cl)cc2)c1	0	0	16	0	0
COc1ccc(C(=O)NCc2nnc(SCC(=O)NCc3ccc(F)cc3)o2)cc1	0	0	11	0	0
CC(C)(C)c1ccc(/C=C2\Oc3cc(O)ccc3C2=O)cc1	0	0	16.8	0	0
CC(C)NC(=O)Nc1ccc2c(c1)C(=O)N([C@H](C)CO)C[C@H](C)[C@@H](CN(C)C(=O)Nc1ccc(C(F)(F)F)cc1)O2	0	0	0	0	0
Cc1cc(C)nc(/N=C(\N)Nc2ccc(S(=O)(=O)O)cc2)n1	-	0	0	-	0
Cc1ccc(NC(=O)c2cc(S(=O)(=O)NCCC3=CCCCC3)ccc2F)cc1	0	0	14	0	0
O=C(Nc1ccccc1O)c1ccccc1O	0	0	14.8	0	0
CCc1nc(SCC(=O)NC2CC2)c2c(C)c(C)sc2n1	0	0	0	0	0
N#CCCn1nc(-c2ccccc2)cc1Nc1ccccc1NC(=O)C(F)(F)F	0	0	0	0	0
CCOC(=O)[C@]12CCC=C1N(Cc1ccc3c(c1)OCO3)C(=O)[C@H](CC(=O)NCC13CC4CC(CC(C4)C1)C3)C2	-	0	-	-	0
O=[N+]([O-])c1ccc(NN=CC2CCCCCC2)c([N+](=O)[O-])c1	-	0	-	-	0
COc1cc(/C=N/n2cnc3c(sc4nc(C)cc(C)c43)c2=O)ccc1O	0	-	26	0	-
SMILES	proCasp3 act	aDG glyco up	GRIN3A LBD mod	proCasp7 act	MPTP block
CCN(CC)CCCNC(=O)c1cc2c(-c3cccc(OC)c3)nn(C)c2s1	0	0	11	0	0
COC(=O)c1ccc(NC(=O)CN2CCOCC2)cc1	0	0	13	0	0
CCc1ccc(CNC(=O)C(=O)NCC2CCCO2)cc1 (configuration not stated)	0	0	0	0	0
CN(C)S(=O)(=O)c1ccc2nnn(OCC(=O)NC34CC5CC(CC(C5)C3)C4)c2c1	0	0	12	0	0
COc1ccc(OC)c(N(CC(=O)Nc2ccccc2C(=O)NCc2ccco2)S(C)(=O)=O)c1	0	0	13	0	0
COc1ccc(Cn2cc(CN3CC(N4CCN(C)CC4)CS3(=O)=O)nn2)cc1 (configuration not stated)	-	0	-	-	0
CC1CNC(=S)N(c2ccccc2)C1=O (configuration not stated)	-	0	0	-	0
CCCC1=NN(c2ccc([N+](=O)[O-])cc2)C(=O)/C1=C/N(C)C	0	0	0	0	0
COc1cc2cc(CN(Cc3cccs3)C(=S)Nc3ccccc3)c(=O)[nH]c2cc1OC	0	0	17.0	0	0
C/C(=N\N=C(/N)SC1CC(=O)N(c2ccc(Br)cc2)C1=O)c1cccs1 (configuration not stated)	0	0	12.0	0	0
Cc1cc(-c2onc(C)c2C(=O)Nc2ccc(C(F)(F)F)cc2)no1	0	0	0	0	0
Cc1cc(O)c(/C=N/Nc2ccc(Cl)cc2)c(=O)o1	0	6.5	0	0	0
Cc1ccc(NC(=S)N(Cc2cccs2)Cc2cc3cccc(C)c3[nH]c2=O)cc1	0	0	15.5	0	0
Cn1nc(C(=O)Nc2ccc(-n3cnnn3)cc2)c2ccccc2c1=O	0	0	0	0	0
COC(=O)c1ccccc1CSc1nsc(/C=C/N(C)C)c1C#N	0	0	16	0	0
CCOc1ccccc1N1CCN(S(=O)(=O)c2cc(C)ccc2OC)CC1	0	0	37	0	0
CSCCC(NC(=O)c1ccco1)C(=O)N1CCN(C(c2ccccc2)c2ccccc2)CC1 (configuration not stated)	-	0	0	-	0
Nc1[nH]c(C(=O)c2ccccc2)c(-c2ccc(Br)cc2)c1C(=O)c1ccc(Br)cc1	-	0	-	-	0
CCN(C)C1CN(Cc2cn(Cc3ccc(C(F)(F)F)cc3)nn2)S(=O)(=O)C1 (configuration not stated)	-	0	-	-	0
CC(C)(C)C(=O)c1c(N)[nH]c(C(=O)c2ccccc2)c1-c1ccc(C(F)(F)F)cc1	-	0	-	-	0
CCCN(C(=O)CSc1nnc(-c2ccc3c(c2)OCO3)o1)C1CCS(=O)(=O)C1 (configuration not stated)	-	0	-	-	0
Cc1ccc(-c2nn(-c3ccccc3)cc2/C=C/C(=O)Nc2nccs2)cc1	0	0	24	0	0
CC(=O)c1ccc(NC(=O)Nc2ccccc2)cc1	0	0	27.3	0	0
O=[N+]([O-])c1cccc(-c2ccc(/C=N/NC(=S)Nc3cccc(F)c3)o2)c1	0	0	28	0	0
Cc1ccc(NC(=O)c2ccc(NCc3ccc(F)cc3)nc2)cc1	0	0	0	0	0
COc1ccc(NC(=O)c2cc(-c3ccccc3Cl)on2)cc1	0	0	37	0	0
Cc1ccc(NC(=O)c2ccc(Nc3ccccc3F)nc2)cc1	0	0	30	0	0
Nc1nonc1-n1nnc(C(=O)N/N=C/c2ccoc2)c1CSc1ccc(Cl)cc1	0	0	34.7	0	0
CC(C)(C)OC(=O)CC[C@@H](C(=O)NCCCCCCCCCCC(=O)N1CCN(C(=O)OC(C)(C)C)CC1)n1cc(CCCCCNC(=O)OC(C)(C)C)nn1	0	0	0	0	0
O=C(/C=C/c1ccccc1)CC(=O)c1ccccc1O	0	0	13	0	0
